Assay results reported in ChEMBL document CHEMBL5321243, “The Cytotoxic Cardiac Glycoside (-)-Cryptanoside A from the Stems of Cryptolepis dubia and Its Molecular Targets” (J Nat Prod, 2023).
Active and inactive are the calls of the source. The calls are words filed in the database; no cut-off is given here.

Columns and labels:
HT-29 = assay: Cytotoxicity against human HT-29 cells incubated for 72 hrs by Cell titer blue assay; assay type: functional, cell-based; conditions: HT-29, 72 h
Outline: (§1)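 Cells grown in RPMI 1640 with 10% FBS, penicillin and streptomycin at 37 °C, 5% CO₂; 5,000 log-phase cells per well seeded, left overnight, then exposed 72 h to serial dilutions from DMSO (DMSO vehicle; paclitaxel positive control). Viability read by CellTiter-Blue absorbance; IC50 relative to vehicle by nonlinear regression; triplicate, three independent experiments.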

OVCAR-3 = assay: Cytotoxicity against human OVCAR-3 cells incubated for 72 hrs by Cell titer blue assay; assay type: functional, cell-based; conditions: OVCAR-3, 72 h; outline: as §1
OVCAR-5 = assay: Cytotoxicity against human OVCAR-5 cells incubated for 72 hrs by Cell titer blue assay; assay type: functional, cell-based; conditions: OVCAR-5, 72 h; outline: as §1
MDA-MB-231 [1] = assay: Upregulation of p-Akt expression in human MDA-MB-231 cells at 0.48 uM incubated for 5 hrs by Western blot analysis; assay type: functional, cell-based
Outline: (§2)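 MDA-MB-231 cells in DMEM with 10% FBS and antibiotics, seeded overnight, then exposed to 0.5 µM or 0.48 µM (from DMSO) for 5 h at 37 °C. Cells washed in cold PBS, lysed in RIPA with EDTA and protease inhibitors; equal protein immunoblotted for p-Akt or NF-κB p50, normalized to β-actin; n = 3, t test versus control.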

MDA-MB-231 [2] = assay: Downregulation of NF-kappaB p50 expression in human MDA-MB-231 cells at 0.48 uM incubated for 5 hrs by Western blot analysis; assay type: functional, cell-based; outline: as §2
MDA-MB-231 [3] = assay: Upregulation of Akt expression in human MDA-MB-231 cells at 1 to 10 uM incubated for 72 hrs by Western blot analysis; assay type: functional, cell-based; conditions: dose 1-10 µM
Outline: (§3)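 MDA-MB-231 cells in DMEM with 10% FBS, penicillin and streptomycin; 5,000 cells per well seeded, left overnight, then exposed to 1.0, 5.0 or 10.0 µM (from DMSO) for 72 h at 37 °C. Surviving cells lysed in RIPA with 1 mM EDTA and protease inhibitors; equal protein (BCA) immunoblotted, signals normalized to β-actin; three independent experiments, t test versus control.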

MDA-MB-231 [4] = assay: Upregulation of NF kappaB p65 expression in human MDA-MB-231 cells at 1 to 10 uM incubated for 72 hrs by Western blot analysis; assay type: functional, cell-based; conditions: dose 1-10 µM; outline: as §3
MDA-MB-231 [5] = assay: Effect on NF-kappaB p52 expression in human MDA-MB-231 cells at 1 to 10 uM incubated for 72 hrs by Western blot analysis; assay type: functional, cell-based; conditions: dose 1-10 µM; outline: as §3
MDA-MB-231 [6] = assay: Effect on PI3K expression in human MDA-MB-231 cells at 1 to 10 uM incubated for 72 hrs by Western blot analysis; assay type: functional, cell-based; conditions: dose 1-10 µM; outline: as §3
MDA-MB-231 [7] = assay: Downregulation of NF kappaB p50 expression in human MDA-MB-231 cells at 1 to 10 uM incubated for 72 hrs by Western blot analysis; conditions: dose 1-10 µM
MDA-MB-231 [8] = assay: Upregulation of p-Akt expression in human MDA-MB-231 cells at 0.5 uM incubated for 5 hrs by Western blot analysis; assay type: functional, cell-based; outline: as §2
MDA-MB-231 [9] = assay: Cytotoxicity against human MDA-MB-231 cells incubated for 72 hrs by Cell titer blue assay; assay type: functional, cell-based; conditions: MDA-MB-231, 72 h; outline: as §1
MDA-MB-435 = assay: Cytotoxicity against human MDA-MB-435 cells incubated for 72 hrs by Cell titer blue assay; assay type: functional, cell-based; conditions: MDA-MB-435, 72 h; outline: as §1
[10] = Cytotoxicity against human FT194 cells incubated for 72 hrs by Cell titer blue assay; assay type: functional, cell-based; conditions: FT194, 72 h; outline: as §1
MDA-MB-231 [11] = assay: Downregulation of NF-kappaB p50 expression in human MDA-MB-231 cells at 0.5 uM incubated for 5 hrs by Western blot analysis; assay type: functional, cell-based; outline: as §2
MDA-MB-231 [12] = assay: Downregulation of NF kappaB p52 expression in human MDA-MB-231 cells at 5 to 10 uM incubated for 72 hrs by Western blot analysis; assay type: functional, cell-based; conditions: dose 5-10 µM; outline: as §3
[13] = target: Sodium/potassium-transporting ATPase (Sus scrofa); assay: Inhibition of NA+/K+ ATPase (porcine cerebral cortex) activity incubated for 15 mins in presence of ATP by ADP-Glo assay

Row | IC50 [13] | SMILES | IC50 (HT-29) | IC50 (OVCAR-3) | IC50 (OVCAR-5) | Activity (MDA-MB-231 [1]) | Activity (MDA-MB-231 [2]) | Activity (MDA-MB-231 [3]) | Activity (MDA-MB-231 [4]) | Activity (MDA-MB-231 [5]) | Activity (MDA-MB-231 [6]) | Activity (MDA-MB-231 [7]) | Activity (MDA-MB-231 [8]) | IC50 (MDA-MB-231 [9]) | IC50 (MDA-MB-435) | IC50 [10] | Activity (MDA-MB-231 [11]) | Activity (MDA-MB-231 [12])
1 | – | CC(=O)O[C@H]1C(=O)[C@@]2(C)[C@H]([C@H](OC(=O)c3ccccc3)[C@]3(O)C[C@H](OC(=O)[C@H](O)[C@@H](NC(=O)c4ccccc4)c4ccccc4)C(C)=C1C3(C)C)[C@]1(OC(C)=O)CO[C@@H]1C[C@@H]2O [PACLITAXEL] | 3400 nM | 4.9 nM | 7300 nM | – | – | – | – | – | – | – | – | – | – | – | – | –
2 | – | C[C@H]1O[C@@H](O[C@H]2[C@@H](O)C[C@H](O[C@H]3[C@@H](O)C[C@H](O[C@H]4CC[C@@]5(C)[C@H](CC[C@@H]6[C@@H]5C[C@@H](O)[C@]5(C)[C@@H](C7=CC(=O)OC7)CC[C@]65O)C4)O[C@@H]3C)O[C@@H]2C)C[C@H](O)[C@@H]1O | – | – | – | Active | inactive | Active | Active | inactive | inactive | Active | – | – | – | – | – | –
3 | 1200 nM | CO[C@H]1C[C@H](O[C@H]2CC[C@]3(C)C4[C@H](O)C(=O)[C@]5(C)[C@@H](C6=CC(=O)OC6)CC[C@]5(O)[C@@]45O[C@H]5C[C@@H]3C2)O[C@@H](C)[C@@H]1O (stereo not given in full) | 220 nM | 140 nM | 440 nM | – | – | Active | Active | inactive | inactive | Active | Active | 500 nM | 200 nM | 1100 nM | inactive | Active
